MEKK2 mut-MEK5: signal of MEK5 binding to mutant human MEKK2 PB1 domain; 290,000 tested, 0.35% active; percent response, % at 10 µM; bead flow cytometry, Alexa488-MEK5 binding to MEKK2 mutant; in the data active = percent response above about 24%, passing the limit was not always enough
B2AR ag: human beta-2 adrenergic receptor agonism by FAP; P07550; Am2.2-beta2AR cells, FAP receptor internalization, flow cytometry; response, % (test concentration not listed); 340,000 tested, 0.43% active; AID 504454;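 active = response above a set limit, near 3 SD of response in nonfluorescent compounds, cut at about 42% in these data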
Target sequence (P07550 whole entry, looked up): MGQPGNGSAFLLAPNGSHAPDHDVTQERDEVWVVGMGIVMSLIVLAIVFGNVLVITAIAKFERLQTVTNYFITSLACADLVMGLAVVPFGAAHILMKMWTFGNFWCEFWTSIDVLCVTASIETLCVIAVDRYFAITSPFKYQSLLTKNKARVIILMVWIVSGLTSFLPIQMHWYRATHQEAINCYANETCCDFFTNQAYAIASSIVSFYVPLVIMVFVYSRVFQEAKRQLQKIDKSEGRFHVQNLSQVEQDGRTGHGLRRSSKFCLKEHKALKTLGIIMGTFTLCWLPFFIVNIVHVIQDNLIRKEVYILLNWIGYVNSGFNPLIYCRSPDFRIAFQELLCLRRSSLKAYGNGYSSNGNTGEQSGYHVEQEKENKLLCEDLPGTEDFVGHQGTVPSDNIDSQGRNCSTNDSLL
MEKK3 PB1 HTS: MEKK3-MEK5 PB1 interaction, increase or decrease. bead-based flow cytometry, Alexa488-MEK5 binding to MEKK3; actives lie on both sides; 0 = blocked by unlabeled MEK5, 100 = vehicle. 290,000 tested, 1.4% active. Q99759. binding response (% of control), % at 10 µM;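 active = binding response more than 3 SD above or below the average of its plate-row segment, actives on both sides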;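 note: Alexa488 bead fluorescence after subtracting the streptavidin-only scavenger bead signal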
ATG4B inhibitor: inhibitors of human ATG4B cysteine protease; 340,000 tested, 0.51% active; ATG4B cleavage of LC3-PLA2, NBD-HPC fluorescence, 1 h; Q9Y4P1; inhibition, % at 8.33 µM; in the data active = inhibition above about 40%
MEKK2 WT-MEK5: raises or lowers MEK5 binding to wildtype human MEKK2 PB1 domain | Q9Y2U5 | bead flow cytometry, Alexa488-MEK5 binding to MEKK2 WT; actives lie on both sides | binding response (% of control), % at 10 µM | 290,000 tested, 1.1% active | AID 1531; in the data active = binding response below about 67% or above about 130%
Dynein cargo inh: dynein cargo transport inhibition; 3617.4 mouse cells, GR-EGFP nuclear translocation imaging; test concentration mostly 20 µM; stimulated with dexamethasone, 1 µM; active compounds read low; z-score, hits read low; 220,000 tested, 0.47% active; AID 1381;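 active = plate z-score of nuclear minus cytoplasmic receptor signal below a set negative limit, without overly bright fluorescence or cell loss, cut at about -3.5 in these data, passing the limit was not always enough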;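 note: z-score of nuclear minus cytoplasmic ring GR-EGFP intensity difference per well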
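Medium: Induction medium lacking tetracycline, stripped serum | Probe or stimulus: 1.0 µM final dexamethasone stimulus | Schedule: 48 h induction, then 1 h compound, then 30 min agonist, 37 °C | Signal: Automated 10x imaging of fixed Hoechst-stained cells | Evaluation: Per-cell GR-EGFP intensity, nucleus versus surrounding cytoplasmic ring, well-averaged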
MEKK2wt confirm: raises or lowers MEK5 binding to wildtype human MEKK2, retest; shares compounds with MEKK3 PB1 HTS; bead flow cytometry, Alexa488-MEK5 binding to MEKK2 WT; actives lie on both sides; binding response (% of control), % at 10 µM; 5,900 tested, 2.4% active; in the data active = binding response below about 16% or above about 210%; inactive = in between
MEKK2mut-MEK5: signal of MEK5 binding to mutant human MEKK2, retest | shares compounds with MEKK3 PB1 HTS | 5,900 tested, 2% active | percent response, % at 10 µM | AID 1893 | bead flow cytometry, Alexa488-MEK5 binding to MEKK2 mutant; in the data active = percent response mostly above about 71%, no sharp cut-off; inactive = mostly below about 38%;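 note: higher means compound restores mutant binding toward wildtype level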
MEKK3-MEK5 inh: confirmation of inhibitors of MEK5 binding to human MEKK3; 5,900 tested, 1.8% active; binding response (% of control), % at 10 µM; bead flow cytometry, Alexa488-MEK5 binding to MEKK3; active compounds read low; shares compounds with MEKK3 PB1 HTS;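 active = binding response below 72% of control, or above a set upper limit, though filed actives all read lower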;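 note: lower values mean stronger disruption of MEK5 binding to MEKK3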
Hits are given with their value; i = inactive; nt = not tested or not shown; ! = a repeat was not active; [ ] = dose if it differs, or a comment. Shown are actives, neighbours in structure and some others; about 2.9% of the full set was active somewhere.

SMILES	MEKK2 mut-MEK5	B2AR ag	MEKK3 PB1 HTS	ATG4B inhibitor	MEKK2 WT-MEK5	Dynein cargo inh	MEKK2wt confirm	MEKK2mut-MEK5	MEKK3-MEK5 inh
CCCCN(C(=O)c1cccc(-n2cccc2)c1)c1c(N)n(Cc2ccccc2)c(=O)[nH]c1=O	nt	i	nt	nt	nt	nt	nt	nt	nt
CCOc1ccc2nc(N(CCCN(C)C)C(=O)c3ccc4c(c3)CCCC4)sc2c1	26	i	i	i	158	nt	i	i	i
Cc1c(CNC2CCC(C)CC2)c(C(=O)O)c(C)n1Cc1ccccc1 (stereo not drawn)	i	i	140	i	i	i	i	i	i
O=C(NCCc1ccccc1)c1cccc([N+](=O)[O-])c1	i	i	130.0	i	i	i	i	i	i
O=C(CCn1c(=O)oc2ccccc21)NCCN1CCOCC1	i	i	i	i	i	i	nt	nt	nt
O=C(Nc1nnc(-c2ccco2)o1)c1ccc(S(=O)(=O)N2CCCC2)cc1	i	i	i	i	i	i	nt	nt	nt
COc1ccccc1NC(=O)CNC(=O)c1ccccc1C	i	i	75.0[inhibitor]	i	i	i	i	i	i
Cc1cc(Cl)ccc1NC(=S)NCC(C)C	i	i	138	i	i	i	i	i	i
CCOC(=O)c1ccc(NC(=S)NN2CCN(C)CC2)cc1	i	i	41[inhibitor]	i	i	i	i	i	i
COc1ccc(-n2cc(CNCCc3ncc(C)[nH]3)c(-c3ccccc3Cl)n2)cc1	i	i	i	i	153.0	i	i	i	i
O=C(O)c1cc(S(=O)(=O)N2CCCCC2)ccc1N1CCCCC1	nt	i	nt	i	nt	nt	nt	nt	nt
Cc1cccc(OCc2nnc(SCCC(=O)O)n2-c2ccccc2)c1	i	i	i	i	i	nt	nt	nt	nt
O=C1C(=O)c2ccccc2C(O)=C1c1ccccc1F	i	i	i	i	i	i	nt	nt	nt
CN1CCC(=C2c3ccccc3CCc3sccc32)CC1	i	i	i	i	155!	nt	i	i	i
Cc1c(CCOC(=O)CC23CC4CC(CC(C)(C4)C2)C3)sc[n+]1CC(=O)c1ccccc1	i	i	i	i	153	i	i	i	i
Cc1cc(C)c(COc2ccc(/C=N/n3c(C)n[nH]c3=S)cc2)c(C)c1	i	i	72[inhibitor]	i	i	i	i	i	i
C#CCOCCOCCOCCNc1nc(N2CCN(C(=O)[C@H](CCCCN)n3cc(C(N)CC(C)C)nn3)CC2)nc(N2CCN(C(=O)[C@H](CCC(=O)O)n3cc(C(N)[C@H](C)CC)nn3)CC2)n1 (stereo partly drawn)	i	i	i	i	i	i	nt	nt	nt
O=C(O/N=C1\CCCc2ccccc21)c1cccc(Cl)c1	i	i	i	i	i	i	nt	nt	nt
COc1cccc(C(C)NC(=O)Nc2cc(Cl)ccc2OC)c1 (stereo not drawn)	i	i	i	i	i	i	nt	nt	nt
Cc1ccc(S(=O)(=O)NN)c(C)c1N1CCCC1=O	i	i	44[inhibitor]	i	i	i	i	i	i
O=C(CSc1ncnc2scc(-c3ccccc3)c12)N1CCN(Cc2ccc3c(c2)OCO3)CC1	i	i	i	i	i	i	nt	nt	nt
N#Cc1ccsc1NC(=O)CN1CCN(S(=O)(=O)c2ccccc2C(F)(F)F)CC1	i	i	55[inhibitor]	i	i	i	i	i	i
C=CCNC(=O)CN1N=C(c2ccc(C)cc2)CCC1=O	i	i	i	i	i	nt	nt	nt	nt
CN1CCN(NC(=O)C2CC2)CC1	i	i	142	i	i	i	i	i	i
CCCCOc1ccc(N2C(=O)CC(NCCc3ccc(S(N)(=O)=O)cc3)C2=O)cc1 (stereo not drawn)	i	i	122.0	i	i	i	i	i	i
SMILES	MEKK2 mut-MEK5	B2AR ag	MEKK3 PB1 HTS	ATG4B inhibitor	MEKK2 WT-MEK5	Dynein cargo inh	MEKK2wt confirm	MEKK2mut-MEK5	MEKK3-MEK5 inh
Cc1[nH]n(-c2ccc([N+](=O)[O-])cc2)c(=O)c1C=NCCc1c(C)[nH]c2ccccc12	i	i	133	i	i	i	i	i	i
CC(C)(C)N(Cc1ccccc1)C(=O)c1cc2ccccc2o1	i	i	i	i	i	nt	nt	nt	nt
COc1ccc(N(CC(=O)N/N=C/c2ccc(N(C)C)cc2)S(=O)(=O)c2ccccc2)cc1	i	i	i	i	i	nt	nt	nt	nt
CC1(OC(=O)CCc2ccccc2)C(=O)C=C2C=C(c3ccc(C#N)cc3)N(CC3CC3)C=C2C1=O (stereo not drawn)	i	i	i	i	i	i	nt	nt	nt
COc1cccc(C2=CC(c3cccc(OC)c3OC)n3nnnc3N2)c1 (stereo not drawn)	i	i	80[inhibitor]	i	i	i	i	i	i
Cc1ccc(C(=O)C[n+]2cccc3cc(C)ccc32)cc1	nt	i	25.0[inhibitor]	i	nt	i	i	i	i
CC12CC(=O)C3C(CCC4=CC(=O)CCC43C)C1CC=C2CC(=O)O (stereo not drawn)	nt	i	nt	i	nt	nt	nt	nt	nt
CC1CCc2sc(C(=O)N=Nc3c(O)[nH]c4ccccc34)cc2C1 (stereo not drawn)	i	nt	130	nt	i	i	i	i	i
COc1ccc(C(=O)Cn2nnc(-c3ccccc3NC(=O)C3CCCCC3)n2)cc1	i	i	i	i	i	i	nt	nt	nt
CCN(CC)c1ccc(/C=C(/C#N)c2nc3ccc(C)cc3[nH]2)c(OC(C)C)c1	95.0	i	i	i	i	i	i	i	i
CCOc1c(C)cc(-c2ncccc2O)cc1C	i	i	130!	i	i	i	i	i	i
CC(C)=C1CCC(C)CC1=NNC(N)=S (stereo not drawn)	nt	i	nt	i	nt	nt	nt	nt	nt
COC(=O)c1cc(=O)n(Cc2cccs2)c(=Nc2ccc(F)cc2)s1	i	i	i	i	i	i	nt	nt	nt
CC(C)Cn1c(O)c(/C=C2\C=NN=C2c2ccccc2)sc1=S	i	i	133.0	i	i	i	i	i	i
CN1C2CCC1/C(=C\c1ccc(F)cc1)C(=O)/C2=C/c1ccc(F)cc1	i	i	i	i	i	i	nt	nt	nt
Cc1cnc(NC(=O)CSc2nc3ccccc3s2)s1	i	i	i	i	i	i	nt	nt	nt
N#C/C(=C\c1ccc(OCc2ccccc2)cc1)C(N)=O	i	i	131	i	i	i	i	i	i
CCOC(=O)CC1CCCCN1C(=O)c1cc(COc2cccc3cnccc23)on1 (stereo not drawn)	i	i	i	i	i	nt	nt	nt	nt

Screening data as filed in PubChem BioAssay.
